Assay results taken from publication PMC5912169 (Bioorganic & medicinal chemistry letters, 2018).

Experiments:
[1] = system: T. brucei (STIB795); assay: In vivo antitrypanosomal activity, T. b. brucei STIB795-Luc mouse model; parameters: species or system mice; details: 4 consecutive days
Method in brief: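 Groups of four female NMRI mice were infected ip with 1 × 10⁴ bloodstream-form T. b. brucei STIB795-Luc. Test compound was given ip in water plus 10% DMSO from 3 days post-infection, with an untreated control group. Parasitemia was tracked by live imaging, and moribund mice were euthanized.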

[2] = biological target: T. brucei cathepsin L (rhodesain) (Trypanosoma brucei rhodesiense, UniProt Q95PM0); assay: Rhodesain inhibition assay; format: biochemical; details: 1 hour pre-incubation
Method in brief: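 Rhodesain was expressed in Pichia pastoris and used at 0.8 nM final in 50 mM sodium acetate pH 5.5 with 2 mM DTT and 0.01% Triton X-100. It was pre-incubated 1 h with test compound (20 μM final), then Z-Phe-Arg-AMC (10 μM) was added. Cleavage rate (RFU/sec) was read at 25 °C, λex 355/λem 460 nm. E-64 (10 μM) served as positive control.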

[3] = biological target: human cathepsin L (Homo sapiens, UniProt P07711); assay: Human cathepsin L inhibition; format: biochemical; details: from 0.1 μM to 125 μM; 1 hour pre-incubation
Sequence of human cathepsin L (P07711 114-333): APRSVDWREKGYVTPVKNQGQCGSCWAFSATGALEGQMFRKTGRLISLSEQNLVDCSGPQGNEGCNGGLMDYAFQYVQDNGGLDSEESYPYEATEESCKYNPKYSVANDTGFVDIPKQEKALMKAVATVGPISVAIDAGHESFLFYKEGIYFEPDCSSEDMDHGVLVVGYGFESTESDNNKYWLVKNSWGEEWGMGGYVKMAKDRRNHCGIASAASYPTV
Method in brief: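 Human liver-derived cathepsin L (0.58 nM) in 400 mM sodium acetate pH 5.5 with 8 mM DTT, 4 mM EDTA and 0.01% Triton X-100. Pre-incubated 1 h with test compound, then Z-Phe-Arg-AMC (20 μM, concentration as added) in sodium acetate buffer. Substrate cleavage was followed as fluorescence rate (RFU/sec) at 25 °C, λex 355/λem 460 nm.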

SMILES | parasites in infected mice 24 hours posttreatment ([1]; 50 mg/kg/day intraperitoneally) | parasites in infected mice 24 hours posttreatment ([1]; 100 mg/kg/day intraperitoneally) | inhibition of rhodesain at 20 μM [2] | inhibitory activity against human cathepsin L [3]
O=C(Cc1ccc(OC/C=C/S(=O)(=O)c2ccccc2)cc1)Nc1cccc2cccnc12 [Compound 9] | positive for parasites | positive for parasites | – | –
O=C(N[C@H](/C=C/S(=O)(=O)c1ccccc1)CCc1ccccc1)c1cccc2cccnc12 [Compound 27] | – | – | completely inactivate | inactive
